Measurements: ChEMBL document CHEMBL1157424, “Alisiaquinones and alisiaquinol, dual inhibitors of Plasmodium falciparum enzyme targets from a New Caledonian deep water sponge” (J Nat Prod, 2008)
The source made the active and inactive calls. No cut-off for these calls is given here.

Assays:
Plasmodium falciparum [1] = experiment: Antiplasmodial activity against chloroquine-sensitive Plasmodium falciparum F32 by [3H]hypoxanthine uptake; format: functional, organism-based
Method in brief: (§1)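 Parasites kept in continuous culture per Trager and Jensen (modified) and synchronized every 48 h by 5% D-sorbitol lysis. Growth was read as [3H]hypoxanthine incorporation by the modified Desjardins method.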

Plasmodium falciparum [2] = experiment: Inhibition of Plasmodium falciparum Pfnek1 at 1 uM
Method in brief: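 Compounds were tested at 50, 5 and 1 µM with equal DMSO in all reactions. Reactions were stopped with Laemmli buffer and run on SDS-PAGE. Remaining activity (%) was quantified by autoradiography and phosphorimaging; no IC50 was determined.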

[3] = system: Plasmodium vinckei petteri; experiment: Antiplasmodial activity as reduced parasitaemia at day 5 in Plasmodium vinckei petteri infected CD mice (Mus musculus) at 20 mg/kg/day intraperitoneal dose; format: functional; conditions: ip, 120 h
Method in brief: (§2)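 Four-day suppressive test in female CD mice (20 ± 2 g), each infected on day 0 with 10^6 P. vinckei petteri-parasitized erythrocytes in RPMI. Groups of five received ip doses on days 0–3. Controls got RPMI alone. Parasitaemia was counted on Giemsa-stained tail-blood smears (≥5000 erythrocytes). % inhibition = (control − treated)/control × 100.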

[4] = Toxicity in Plasmodium vinckei petteri infected CD mice (Mus musculus) assessed as mortality at 20 mg/kg/day, intraperitoneally measured on day 15; format: organism-based; set-up: route intraperitoneal; conditions: in vivo, ip, read-out: INH
Method in brief: (§3)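 4-day suppressive test in female CD mice (20 ± 2 g) infected on day 0 with 10^6 parasitized red cells in RPMI. Groups of five were dosed intraperitoneally on days 0–3 at 5 or 20 mg/kg; reference dosing was 1 or 10 mg/kg, with RPMI-alone controls. Parasitaemia was counted on day-4 Giemsa tail-blood smears. Survival was followed for three additional weeks.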

MCF7 = experiment: Cytotoxicity against human MCF7 cells assessed as [3H]hypoxanthine incorporation; format: cell-based
Method in brief: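 MCF-7 cells were grown in DMEM with 2 mM L-glutamine and 10% FCS at 37 °C, 5% CO2. Exponential-phase cells were trypsinized and seeded at 200 000 cells/mL. After 24 h, the medium was replaced with fresh medium containing compound at 0.01–100 µg/mL. Viability was read by [3H]hypoxanthine incorporation, and IC50 was taken graphically from dose-response curves.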

[5] = Toxicity in Plasmodium vinckei petteri infected CD mice (Mus musculus) assessed as mortality at 5 mg/kg/day, […] measured on day 5; format: organism-based; conditions: in vivo, read-out: INH
Plasmodium falciparum [6] = experiment: Antiplasmodial activity against chloroquine-resistant Plasmodium falciparum FcM29 by [3H]hypoxanthine uptake; format: functional, organism-based; method in brief: as §1
[7] = Toxicity in Plasmodium vinckei petteri infected CD mice (Mus musculus) assessed as mortality at 5 mg/kg/day, intraperitoneally measured on day 15; format: organism-based; set-up: route intraperitoneal; conditions: in vivo, ip, read-out: INH; method in brief: as §3
[8] = Toxicity in Plasmodium vinckei petteri infected CD mice (Mus musculus) assessed as mortality at 5 mg/kg/day, intraperitoneally measured on day 1; format: organism-based; set-up: route intraperitoneal; conditions: in vivo, ip, read-out: INH; method in brief: as §3
[9] = Selectivity index ratio of IC50 for human MCF7 cells to IC50 for chloroquine-sensitive Plasmodium falciparum F32; format: functional
Method in brief: (§4)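 The ratio compares the MCF-7 IC50 with the parasite IC50. MCF-7 cells were grown in DMEM with 2 mM L-glutamine and 10% FCS at 37 °C, 5% CO2, and used in exponential growth. They were seeded at 200 000 cells/mL; after 24 h, compounds were added at 0.01–100 µg/mL. Viability was read by [3H]hypoxanthine incorporation and IC50 taken graphically from the curves. Parasite IC50s came from the [3H]hypoxanthine incorporation assay on synchronized cultures.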

[10] = Toxicity in Plasmodium vinckei petteri infected CD mice (Mus musculus) assessed as mortality at 20 mg/kg/day, intraperitoneally measured on day 1; format: organism-based; set-up: route intraperitoneal; conditions: in vivo, ip, read-out: INH; method in brief: as §3
[11] = system: Plasmodium vinckei petteri; experiment: Antiplasmodial activity as reduced parasitaemia at day 5 in Plasmodium vinckei petteri infected CD mice (Mus musculus) at 5 mg/kg/day intraperitoneal dose; format: functional; conditions: ip, 120 h; method in brief: as §2
[12] = Selectivity index ratio of IC50 for human MCF7 cells to IC50 for chloroquine-resistant Plasmodium falciparum FcM29; format: functional; method in brief: as §4
[13] = Toxicity in Plasmodium vinckei petteri infected CD mice (Mus musculus) assessed as mortality at 20 mg/kg/day, intraperitoneally measured on day 5; format: organism-based; set-up: route intraperitoneal; conditions: in vivo, ip, read-out: INH; method in brief: as §3
Plasmodium falciparum [14] = experiment: Antiplasmodial activity against chloroquine-resistant Plasmodium falciparum FcB1 by [3H]hypoxanthine uptake; format: functional, organism-based; method in brief: as §1
[15] = Selectivity index ratio of IC50 for human MCF7 cells to IC50 for chloroquine-resistant Plasmodium falciparum FcB1; format: functional; method in brief: as §4
Plasmodium falciparum [16] = experiment: Inhibition of Plasmodium falciparum Pfnek1 at 50 uM
Method in brief: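 Kinase reaction in 20 mM Tris/HCl pH 7.5 with 20 mM MgCl2, 2 mM MnCl2, 0.25 µCi [γ-33P]ATP and 5 µg myelin basic protein as substrate. Compounds were tested at 50, 5 and 1 µM with equal DMSO in all reactions. Reactions were stopped in Laemmli buffer and run on SDS gel. Gels were Coomassie-stained, dried, autoradiographed and quantified by phosphorimaging as % remaining activity.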

[17] = Toxicity in Plasmodium vinckei petteri infected CD mice (Mus musculus) assessed as mortality at 1 mg/kg/day, intraperitoneally measured on day 1; format: organism-based; set-up: route intraperitoneal; conditions: in vivo, ip, read-out: INH; method in brief: as §3
[18] = Toxicity in Plasmodium vinckei petteri infected CD mice (Mus musculus) assessed as mortality at 10 mg/kg/day, intraperitoneally measured on day 1; format: organism-based; set-up: route intraperitoneal; conditions: in vivo, ip, read-out: INH; method in brief: as §3
[19] = Toxicity in Plasmodium vinckei petteri infected CD mice (Mus musculus) assessed as mortality at 1 mg/kg/day, intraperitoneally measured on day 15; format: organism-based; set-up: route intraperitoneal; conditions: in vivo, ip, read-out: INH; method in brief: as §3
[20] = Toxicity in Plasmodium vinckei petteri infected CD mice (Mus musculus) assessed as mortality at 1 mg/kg/day, intraperitoneally measured on day 5; format: organism-based; set-up: route intraperitoneal; conditions: in vivo, ip, read-out: INH; method in brief: as §3
[21] = Toxicity in Plasmodium vinckei petteri infected CD mice (Mus musculus) assessed as mortality at 10 mg/kg/day, intraperitoneally measured on day 5; format: organism-based; set-up: route intraperitoneal; conditions: in vivo, ip, read-out: INH; method in brief: as §3
[22] = system: Plasmodium vinckei petteri; experiment: Antiplasmodial activity as reduced parasitaemia at day 5 in Plasmodium vinckei petteri infected CD mice (Mus musculus) at 10 mg/kg/day intraperitoneal dose; format: functional; conditions: ip, 120 h; method in brief: as §2
[23] = Toxicity in Plasmodium vinckei petteri infected CD mice (Mus musculus) assessed as mortality at 10 mg/kg/day, intraperitoneally measured on day 15; format: organism-based; set-up: route intraperitoneal; conditions: in vivo, ip, read-out: INH; method in brief: as §3
[24] = system: Plasmodium vinckei petteri; experiment: Antiplasmodial activity as reduced parasitaemia at day 5 in Plasmodium vinckei petteri infected CD mice (Mus musculus) at 1 mg/kg/day intraperitoneal dose; format: functional; conditions: ip, 120 h; method in brief: as §2

| Structure (SMILES) | IC50 (Plasmodium falciparum [1]) [µM] | mortality [4] [%] | IC50 (MCF7) [µM] | mortality [5] [%] | IC50 (Plasmodium falciparum [6]) [µM] | mortality [7] [%] | mortality [8] [%] | Ratio IC50 [9] | mortality [10] [%] | inhibition in vivo at 5 mg/kg/day [11] [%] | Ratio IC50 [12] | mortality [13] [%] | IC50 (Plasmodium falciparum [14]) [µM] | Ratio IC50 [15] | inhibition (Plasmodium falciparum [2]) [%] | Activity (Plasmodium falciparum [16]) | further results |
| --- | --- | --- | --- | --- | --- | --- | --- | --- | --- | --- | --- | --- | --- | --- | --- | --- | --- |
| C[C@@]12CCC[C@]3(C)c4cc5c(cc4C(=O)[C@](O)(OC1)[C@H]23)C(=O)C1=C(NCCS1(=O)=O)C5=O [ALISIAQUINONE C] | 0.15 | 100 | 41 | 0 | 0.08 | 60 | 0 | 270 | 60 | 36 | 500 | 80 | 0.21 | 200 |  |  | Activity (Plasmodium falciparum [2]): inactive; inhibition in vivo at 20 mg/kg/day [3]: 42% |
| COC1=CC(=O)c2cc3c(cc2C1=O)C(=O)[C@]1(O)OC[C@@]2(C)CCC[C@@]3(C)[C@@H]21 [ALISIAQUINONE B] | 7.1 |  | 0.8 |  | 2.6 |  |  | <1 |  |  |  |  | 8.4 |  |  |  |  |
| C[C@@]12CCC[C@]3(C)c4cc5c(O)ccc(O)c5cc4C(=O)[C@](O)(OC1)[C@H]23 [ALISIAQUINOL] | 9.9 |  | 1.7 |  | 7.9 |  |  | <1 |  |  |  |  | 6.4 |  | 49 | Active |  |
| C[C@@]12CCC[C@]3(C)c4cc5c(cc4C(=O)[C@](O)(OC1)[C@H]23)C(=O)C=CC5=O [ALISIAQUINONE A] | 9.1 | 100 | 36 | 0 | 8.5 | 40 | 0 | 4 | 100 | 63 | 4 | 100 | 7.4 | 5 | 41 | Active |  |
| CCN(CC)CCCC(C)Nc1ccnc2cc(Cl)ccc12 (stereo not drawn) [CHLOROQUINE] |  |  | 12 |  |  |  |  |  |  |  |  |  |  |  |  |  | mortality [17]: 0%; mortality [18]: 0%; mortality [19]: 100%; mortality [20]: 0%; mortality [21]: 0%; inhibition in vivo at 10 mg/kg/day [22]: 100%; mortality [23]: 0%; inhibition in vivo at 1 mg/kg/day [24]: 0% |
